This is a sample that favours compounds with a hit; in the whole collection about 3.1% have one here.
PP5 primary: PP5 (human) phosphatase inhibition. inhibition, % at 6.7 µM. P53041. purified PP5c, OMFP substrate fluorescence. AID 1987. 320,000 compounds, 0.18% hits;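 active = inhibition above the campaign's mean inhibition across all tested compounds plus 3 SD, cut at about 9.5% in these data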;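 also: 0% = DMSO only and 100% = 100 µM cantharidin control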
NadD inh: blocks S. aureus nicotinate mononucleotide adenylyltransferase. 360,000 compounds, 0.78% hits. AID 602399. purified NadD enzyme, colorimetric absorbance read-out. inhibition, % at 20 µM; in the data active = inhibition above about 26%
Myeloid diff 2: promotes myeloid progenitor differentiation; 360,000 compounds, 1% hits; ER-HoxA9 myeloid progenitors, lysozyme-GFP differentiation, flow cytometry; calls only at 10 µM;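 active = normalized GFP-positive differentiation at or above the plate's own cutoff, the solvent-only control mean plus 3 SD; inconclusive = no clear call, values can overlap the other calls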;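 also: cells exposed to compound for four days before flow analysis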
PP1 inh: PP1-alpha (human) inhibition in PP5 counter-screen | inhibition, % at 6.7 µM | P62136 | 320,000 compounds, 0.9% hits | purified PP1alpha, OMFP fluorescence;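 active = inhibition above the mean inhibition of all tested compounds plus 3 SD, computed separately for each screening campaign, cut at about 15% in these data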
Target sequence (P62136 whole entry, looked up): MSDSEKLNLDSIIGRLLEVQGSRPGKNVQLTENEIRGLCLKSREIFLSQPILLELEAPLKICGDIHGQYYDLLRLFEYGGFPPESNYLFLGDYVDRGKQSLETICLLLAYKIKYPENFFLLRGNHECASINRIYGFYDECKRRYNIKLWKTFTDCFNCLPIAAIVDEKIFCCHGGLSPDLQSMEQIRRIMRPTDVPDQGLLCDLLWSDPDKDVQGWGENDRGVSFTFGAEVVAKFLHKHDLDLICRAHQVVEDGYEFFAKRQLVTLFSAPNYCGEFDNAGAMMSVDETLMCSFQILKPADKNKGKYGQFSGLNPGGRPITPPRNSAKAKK
core dimer inh: blocks dimerization of HCV core protein; AID 1899; TR-FRET GST/Flag-core106 dimerization, 1536-well; inhibition, % at 5 µM; 300,000 compounds, 0.33% hits;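 active = inhibition above the mean of all tested compounds plus 3 SD, set per screening campaign, cut at about 45% in these data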
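Assay system: tagged HCV core106 pair (GST and Flag); medium: KF-containing HEPES buffer, pH 7.45, DTT, CHAPS, BSA; also added: Eu donor and XL665 acceptor anti-tag antibodies; dosing: 5 µM single dose; timing: compound-protein-antibody incubation 4 h at 22.5 °C; signal: TR-FRET 671 and 617 nm emission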
CTSL1 counter: counter-screen for PFM18AAP inhibitors: inhibitors of F. hepatica cathepsin L1; recombinant F. hepatica cathepsin L1, Z-Leu-Arg-MCA fluorescence; inhibition, % at 5.96 µM; 300,000 compounds, 0.49% hits;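 active = inhibition above the mean of all tested compounds plus 3 SD, set per screening campaign, cut at about 17% in these data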;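 also: 0% = plate median of test compound wells and 100% = 1 µM Z-Phe-Ala-diazomethylketone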
* = called active by the depositor; i = inactive; ? = inconclusive; / = no result shown; + = active, no number.

SMILES	PP5 primary	NadD inh	Myeloid diff 2	PP1 inh	core dimer inh	CTSL1 counter
Cc1cc(N)n(-c2ccc3ccccc3c2)n1	0	1	+	-5	3	2
CCCn1c(=O)c(C(=O)NNC(=O)c2ccc(Cl)cc2Cl)c(O)c2ccccc21	2	22	i	2	-3	-2
CCOc1ccc(-n2c(C)nc3cc(C(=O)NCC4CCCO4)ccc32)cc1 (centres undefined)	2	0	i	-1	0	0
O=C1C(=Cc2cn(-c3ccccc3)nc2-c2ccc(OCc3ccccc3)cc2)SC(=S)N1CCS(=O)(=O)O	/	50*	i	/	/	/
CCOC(=O)c1cnc2nc(NCc3ccc(OC)c(OC)c3)[nH]n2c1=O	-9	-5	i	-2	1	20*
CN(C)S(=O)(=O)c1ccc(NC(=O)C2CCCN(C(=O)c3ccc(Cl)cc3)C2)cc1 (centres undefined)	2	-3	i	2	-5	-1
CCOc1ccc(C(=O)c2ccccc2C(=O)O)cc1OCC	-1	2	i	-1	-16	0
OC(c1ccc(Cl)cc1)c1ncc(-c2cccc(F)c2)[nH]1 (centres undefined)	/	-7	i	/	/	/
COc1ccc(CC(=S)NCCc2ccccc2)cc1	2	-1	i	-5	-1	0
O=C1/C(=C\c2ccco2)SC(=S)N1c1ccc(O)cc1	5	-3	i	0	-3	1
CS(=O)(=O)n1nc(-c2ccc(Cl)cc2)nc1N	-4	-5	i	-6	-3	0
COC1=C/C(=C/c2c(N)n3nc(-c4ccc(C)cc4)sc3nc2=O)C=CC1=O	/	35*	/	/	/	/
COc1ccc([C@@H]2[C@@H]3C(=O)N(C(C)(C)C)C(=O)[C@@H]3[C@]3(C)C(=O)N(c4ccccc4)C(=O)N23)cc1	2	1	+	5	-7	0
CCn1c(SCC(=O)Nc2nc3ccc(C)cc3s2)nc2c(c1=O)SC(C)C2 (centres undefined)	-3	12	i	16*	25	4
Cc1cccc(N2CCN(C(=O)c3ccc(N4CCCC4=O)cc3)CC2C)c1 (centres undefined)	-4	3	i	-5	-2	0
COc1ccc(CNC(=O)Cc2c(C(=O)O)[nH]c3ccccc23)c(OC)c1	1	-3	+	-2	-6	-3
O=C(O)c1sccc1S(=O)(=O)N1CCCCC1	/	3	i	/	/	/
C#CC[N+](C)(C)CC#Cc1ccccc1	3	0	+	-2	3	0
O=S(=O)(N=C1C=CC(=NS(=O)(=O)c2ccccc2)c2ccccc21)c1ccccc1	/	33*	+	/	/	/
COc1ccc(CN2CCN(C(=O)Cn3nc(C(=O)O)c4ccccc4c3=O)CC2)cc1F	2	0	i	1	3	-3
O=c1c2ccc(Cl)cc2nc(-c2cccc(C(F)(F)F)c2)n1O	3	3	i	16*	-5	1
COc1ccc(NC(=O)CN(C)C(=O)/C=C/c2cn(-c3ccccc3)nc2-c2ccc(C)cc2)cc1	6	10	i	13	12	20*
COc1ccc(OC)c(C2C3CN(C(C)C)CC=C3C(C#N)=C(N)C2(C#N)C#N)c1 (centres undefined)	4	6	i	3	9	1
COc1ccc2ccccc2c1/C=N/NC(=O)c1cccc(C)c1	3	3	i	3	0	18*
CS(=O)(=O)c1nsc2nc(=O)c(/C=C3\C=Nc4ccccc43)c(N)n12	0	0	i	2	-3	-1
SMILES	PP5 primary	NadD inh	Myeloid diff 2	PP1 inh	core dimer inh	CTSL1 counter
Cc1ccc2nc(-c3ccc(NC(=O)CSc4nccc(=O)[nH]4)cc3)sc2c1	1	8	i	2	-19	1
C/C=C(\C)C(=O)NCCN1C2=NC[C@H](C)N2C[C@@H]1Cc1ccc(OC)cc1	0	-5	i	-3	5	-3
COc1ccc(O)c(C2=Nc3ccccc3N=C(c3ccccc3)C2)c1	5	2	i	0	-4	-2
c1ccc(OCc2nn3c(-c4ccco4)nnc3s2)cc1	0	-1	i	16*	5	-4
CCCOc1ccc(NC(=O)C2CC(=O)N3CCCN=C3S2)cc1 (centres undefined)	0	-7	i	9	7	-2
COc1cc(/C=C/C(=O)OCC(=O)N2CCCC2)ccc1OCC#N	8	-9	i	15	/	/
O=C(O)c1cccc(S(=O)(=O)Nc2ccccc2C(=O)NCCc2ccccc2)c1	0	-7	+	-1	5	-2
CC1Cc2ccccc2N1C(=S)Nc1ccc(S(N)(=O)=O)cc1 (centres undefined)	2	0	+	-3	-6	-3
Cc1ccc(S(=O)(=O)N2CCN(C(=O)c3sccc3-c3ccccc3)CC2)cc1	0	-3	i	-3	9	-2
O=c1cc(CN2CCN(c3ccccc3)CC2)nc2scc(-c3ccccc3)n12	1	30	i	-1	46*	-6
CN1CCN(S(=O)(=O)c2cccc(C(=O)Nc3cc(C(F)(F)F)ccc3N3CCCCC3)c2)CC1	4	-7	+	-6	-1	-1
CCOC(=O)C1=C(CSc2nc3c(cc2C#N)CCC3)OC(N)=C(C#N)C1c1ccccc1 (centres undefined)	5	13	i	1	-1	2
COC(=O)C1=NN(c2cccc3ccccc23)C2C(=O)N(c3ccccc3OC)C(=O)C12 (centres undefined)	2	3	i	-2	-1	19*
COc1ccc(N(CCC(=O)O)S(=O)(=O)c2ccc(C)c(C)c2)cc1	-1	-1	i	0	1	0
CCCN(CC(=O)Nc1ccccc1OC)C(=O)CSc1ccc(Br)cc1C	2	-7	i	-1	/	/
CC(C)C(NC(=O)c1ccco1)C(=O)NCC(c1ccco1)N(C)C (centres undefined)	-2	0	i	-1	1	63*
Cc1ccc(-n2nc(C(=O)NCc3ccco3)c3c4ccccc4n(C)c3c2=O)cc1	3	19	i	1	47*	-2
Cc1ccc(-n2nc(C(=O)c3ccccc3)n3c(=O)c(Cc4ccccc4)nnc23)cc1	1	23	i	17*	25	4
CCC1=NN2C(=N)/C(=C/c3ccc(OS(=O)(=O)c4ccccc4)c(OC)c3)C(=O)N=C2S1	2	82*	i	3	10	2
COc1ccccc1CN1CC(C(=O)NCCn2ccc(C)n2)CCC1=O (centres undefined)	2	-1	i	-2	-5	1
CCOC(=O)c1ccn(CSc2c(F)c(F)cc(F)c2F)n1	1	-8	i	-1	/	/
COc1cc(-c2nnn(CC(=O)N3CCOCC3)n2)cc(OC)c1OC	2	-2	i	3	-4	30*
CCc1ccc(NC(=O)Nc2cnccn2)cc1	3	-3	i	-1	-7	-2
NC(=S)n1[nH]c(-c2ccc([N+](=O)[O-])cc2)c(N=Nc2cccc(Cl)c2)c1=O	/	93*	i	/	/	/
Cn1c(=O)c2cc(NC(=O)Nc3cccnc3)ccc2n1-c1ccc(C(C)(C)C)cc1	/	19	i	/	/	/
